Data reported in ChEMBL document CHEMBL4330063, “New naphthopyran analogues of LY290181 as potential tumor vascular-disrupting agents” (Eur J Med Chem, 2019).
Active and inactive are the calls of the source. No cut-off for these calls is given here.

How the values were obtained:
518A2 [1] = assay: Antiproliferative activity against human 518A2 cells after 72 hrs by MTT assay; type: functional, cell-based; conditions: for IC50: 518A2, 72 h
Summary of the method: (§1)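 MTT read-out after 72 h of continuous exposure. Viability is expressed as percentage of viable cells relative to untreated controls. IC50 comes from dose-response curves. Values are means±SD of four independent experiments (two for some entries). DMSO was below 1%, with vehicle controls at equal DMSO. Precipitation was excluded spectrometrically and microscopically.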

HT-29 [2] = assay: Antiproliferative activity against human HT-29 cells after 72 hrs by MTT assay; type: functional, cell-based; conditions: HT-29, 72 h; summary of the method: as §1
A2780 = assay: Antiproliferative activity against human A2780 cells after 72 hrs by SRB assay; type: functional, cell-based; conditions: A2780, 72 h
Summary of the method: (§2)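 Ovarian A2780 and cisplatin-resistant A2780cis cells were exposed for 72 h and stained with SRB. IC50 comes from dose-response curves, as means±SD of three independent experiments. Final DMSO was below 1%, with matched vehicle controls.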

[3] = Antiproliferative activity against human A2780cis cells after 72 hrs by SRB assay; type: functional, cell-based; summary of the method: as §2
DLD-1 = assay: Antiproliferative activity against human DLD1 cells after 72 hrs by MTT assay; type: functional, cell-based; conditions: DLD-1, 72 h; summary of the method: as §1
EA.hy 926 = assay: Antiproliferative activity against human EAhy926 cells after 72 hrs by MTT assay; type: functional, cell-based; conditions: EA.hy 926, 72 h; summary of the method: as §1
PANC-1 = assay: Antiproliferative activity against human PANC1 cells after 72 hrs by MTT assay; type: functional, cell-based; conditions: PANC-1, 72 h; summary of the method: as §1
HCT-116 = assay: Antiproliferative activity against human HCT116 cells after 72 hrs by MTT assay; type: functional, cell-based; conditions: HCT-116, 72 h; summary of the method: as §1
[4] = Antiproliferative activity against human KB-V1/Vbl cells after 72 hrs by MTT assay; type: functional, cell-based; summary of the method: as §1
[5] = Antiproliferative activity against human MCF7/Topo cells after 72 hrs by MTT assay; type: functional, cell-based; summary of the method: as §1
HT-29 [6] = assay: Cell cycle arrest in human HT-29 cells assessed as accumulation of cells at sub G1 phase at 100 nM after 24 hrs by propidium iodide staining-based flow cytometric analysis (reference value: 1.2 +/- 0.3%); type: functional
HT-29 [7] = assay: Cell cycle arrest in human HT-29 cells assessed as accumulation of cells at sub G1 phase at 250 nM after 24 hrs by propidium iodide staining-based flow cytometric analysis (reference value: 1.2 +/- 0.3%); type: functional
HT-29 [8] = assay: Cell cycle arrest in human HT-29 cells assessed as accumulation of cells at sub G1 phase at 350 nM after 24 hrs by propidium iodide staining-based flow cytometric analysis (reference value: 1.2 +/- 0.3%); type: functional
HT-29 [9] = assay: Cell cycle arrest in human HT-29 cells assessed as accumulation of cells at G1 phase at 100 nM after 24 hrs by propidium iodide staining-based flow cytometric analysis (reference value: 75.1 +/- 1.1%); type: functional
HT-29 [10] = assay: Cell cycle arrest in human HT-29 cells assessed as accumulation of cells at G1 phase at 250 nM after 24 hrs by propidium iodide staining-based flow cytometric analysis (reference value: 75.1 +/- 1.1%); type: functional
HT-29 [11] = assay: Cell cycle arrest in human HT-29 cells assessed as accumulation of cells at G1 phase at 350 nM after 24 hrs by propidium iodide staining-based flow cytometric analysis (reference value: 75.1 +/- 1.1%); type: functional
HT-29 [12] = assay: Cell cycle arrest in human HT-29 cells assessed as accumulation of cells at S phase at 100 nM after 24 hrs by propidium iodide staining-based flow cytometric analysis (reference value: 12.3 +/- 0.4%); type: functional
HT-29 [13] = assay: Cell cycle arrest in human HT-29 cells assessed as accumulation of cells at S phase at 250 nM after 24 hrs by propidium iodide staining-based flow cytometric analysis (reference value: 12.3 +/- 0.4%); type: functional
HT-29 [14] = assay: Cell cycle arrest in human HT-29 cells assessed as accumulation of cells at S phase at 350 nM after 24 hrs by propidium iodide staining-based flow cytometric analysis (reference value: 12.3 +/- 0.4%); type: functional
HT-29 [15] = assay: Cell cycle arrest in human HT-29 cells assessed as accumulation of cells at G2/M phase at 100 nM after 24 hrs by propidium iodide staining-based flow cytometric analysis (reference value: 11.4 +/- 1.4%); type: functional
HT-29 [16] = assay: Cell cycle arrest in human HT-29 cells assessed as accumulation of cells at G2/M phase at 250 nM after 24 hrs by propidium iodide staining-based flow cytometric analysis (reference value: 11.4 +/- 1.4%); type: functional
HT-29 [17] = assay: Cell cycle arrest in human HT-29 cells assessed as accumulation of cells at G2/M phase at 350 nM after 24 hrs by propidium iodide staining-based flow cytometric analysis (reference value: 11.4 +/- 1.4%); type: functional
Chorioallantoic membrane [18] = assay: Antiangiogenic activity in Leghorn chicken embryo chorioallantoic membrane assessed as disruption of smaller blood vessels at 5 nmol after 6 hrs by light microscopic analysis; type: functional, tissue-based; conditions: Gallus gallus
Summary of the method: (§3)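 Fertilized chicken eggs, CAM assay. Compound was applied topically into a small silicon foil ring placed on the CAM. The membrane and its extraembryonal blood vessels were monitored over 24 h, with observations at 6 h and 24 h post application.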

Chorioallantoic membrane [19] = assay: Antiangiogenic activity in Leghorn chicken embryo chorioallantoic membrane assessed as induction of hemorrhages at 5 nmol after 6 hrs by light microscopic analysis; type: functional, tissue-based; conditions: Gallus gallus; summary of the method: as §3
Chorioallantoic membrane [20] = assay: Antiangiogenic activity in Leghorn chicken embryo chorioallantoic membrane assessed as induction of hemorrhages at 5 nmol after 24 hrs by light microscopic analysis; type: functional, tissue-based; conditions: Gallus gallus; summary of the method: as §3
Chorioallantoic membrane [21] = assay: Antiangiogenic activity in Leghorn chicken embryo chorioallantoic membrane assessed as reduction in diameter of main blood vessel at 5 nmol after 24 hrs by light microscopic analysis; type: functional, tissue-based; conditions: Gallus gallus; summary of the method: as §3
Chorioallantoic membrane [22] = assay: Antiangiogenic activity in Leghorn chicken embryo chorioallantoic membrane assessed as reduction in blood vessel area at 5 nmol after 6 hrs by light microscopic analysis relative to control; type: functional, tissue-based; parameters: scale not given: the % may be the effect or the level left; conditions: Gallus gallus
Summary of the method: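 The CAM assay was run with topical application into a silicon foil ring atop the CAM of fertilized chicken eggs. Area covered by blood vessels was quantified by fractal analysis relative to control.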

Chorioallantoic membrane [23] = assay: Antiangiogenic activity in Leghorn chicken embryo chorioallantoic membrane assessed as effect on blood vessel length at 5 nmol after 6 hrs by light microscopic analysis; type: functional, tissue-based; conditions: Gallus gallus; summary of the method: as §3
518A2 [24] = assay: Induction of apoptosis in human 518A2 cells assessed as accumulation at subG1 phase; type: functional, cell-based
518A2 [25] = assay: Induction of cell cycle arrest in human 518A2 cells; type: functional, cell-based
HT-29 [26] = assay: Cell cycle arrest in human HT-29 cells assessed as accumulation of cells at G2/M phase after 24 hrs by propidium iodide staining-based flow cytometric analysis; type: functional
Chorioallantoic membrane [27] = assay: Antiangiogenic activity in Leghorn chicken embryo chorioallantoic membrane assessed as disruption of smaller blood vessels at 5 nmol after 24 hrs by light microscopic analysis; type: functional, tissue-based; conditions: Gallus gallus; summary of the method: as §3

For `CSc1ccc(C2C(C#N)=C(N)Oc3c2cc(Cl)c2ccccc32)cc1` (stereo unspecified), the Activity (518A2 [1]) was “Dose-dependent effect”, the IC50 (518A2 [1]) was 1.35 µM and the IC50 (HT-29 [2]) was 1.54 µM. For the same compound, the IC50 (A2780) was 1.07 µM and the IC50 [3] was 1.29 µM.

In the case of `N#CC1=C(N)Oc2c(ccc3ccccc23)C1c1ccc(S(F)(F)(F)(F)F)cc1` (stereo unspecified), the Activity (518A2 [1]) is reported as “Dose-dependent effect”, the IC50 (518A2 [1]) is reported as 7.13 µM and the IC50 (HT-29 [2]) is reported as 9.97 µM. For the same compound, the IC50 (A2780) was 5.16 µM and the IC50 [3] was 5.58 µM.

For `COc1c(Br)cc(C2C(C#N)=C(N)Oc3c2cc(Cl)c2ccccc32)cc1Br` (stereo unspecified), the Activity (518A2 [1]) was “Dose-dependent effect”, the IC50 (518A2 [1]) was 0.144 µM and the IC50 (HT-29 [2]) was 0.188 µM. It also gave an IC50 (A2780) of 0.16 µM and an IC50 [3] of 0.168 µM.

In the case of `N#CC1=C(N)Oc2c(ccc3ccccc23)C1c1cccc(S(F)(F)(F)(F)F)c1` (stereo unspecified), the Activity (518A2 [1]) is reported as “Dose-dependent effect”, the IC50 (518A2 [1]) is reported as 0.505 µM and the IC50 (HT-29 [2]) is reported as 0.57 µM. For the same compound, the IC50 (A2780) was 0.188 µM and the IC50 [3] was 0.265 µM.

In the case of `N#CC1=C(N)Oc2c(cc(Cl)c3ccccc23)C1c1cccc([N+](=O)[O-])c1` (stereo unspecified), the Activity (518A2 [1]) is reported as “Dose-dependent effect”, the IC50 (518A2 [1]) is reported as 0.225 µM and the IC50 (HT-29 [2]) is reported as 0.209 µM. It also gave an IC50 (A2780) of 0.0611 µM, an IC50 [3] of 0.046 µM and an IC50 (DLD-1) of 0.0223 µM. For the same compound, the IC50 (EA.hy 926) was 0.0908 µM, the IC50 (PANC-1) was 0.0659 µM and the IC50 (HCT-116) was 0.112 µM. The IC50 [4] was 0.0733 µM, the IC50 [5] was 0.0885 µM and the Activity (HT-29 [6]) was 2%. It also gave an Activity (HT-29 [7]) of 17.6%, an Activity (HT-29 [8]) of 6.6% and an Activity (HT-29 [9]) of 55.8%. The Activity (HT-29 [10]) was 53.5%, the Activity (HT-29 [11]) was 14.8% and the Activity (HT-29 [12]) was 23.6%. The Activity (HT-29 [13]) was 11.3%, the Activity (HT-29 [14]) was 5.2% and the Activity (HT-29 [15]) was 18.6%. For the same compound, the Activity (HT-29 [16]) was 17.7%, the Activity (HT-29 [17]) was 73.5% and the Activity (Chorioallantoic membrane [18]) was “Active”. The Activity (Chorioallantoic membrane [19]) was “Active”, the Activity (Chorioallantoic membrane [20]) was “inactive” and the Activity (Chorioallantoic membrane [21]) was “Active”. For the same compound, the Activity (Chorioallantoic membrane [22]) was 74%, the Activity (Chorioallantoic membrane [23]) was “inactive” and the Activity (518A2 [24]) was “Active”. The Activity (518A2 [25]) was “inactive”, the Activity (HT-29 [26]) was “Dose-dependent effect” and the Activity (Chorioallantoic membrane [27]) was “inactive”.

In the case of `N#CC1=C(N)Oc2c(cc(Cl)c3ccccc23)C1c1cccc(C#N)c1` (stereo unspecified), the Activity (518A2 [1]) is reported as “Dose-dependent effect”, the IC50 (518A2 [1]) is reported as 0.0605 µM and the IC50 (HT-29 [2]) is reported as 0.0673 µM. The IC50 (A2780) was 0.0499 µM, the IC50 [3] was 0.0567 µM and the IC50 (DLD-1) was 0.0694 µM. For the same compound, the IC50 (EA.hy 926) was 0.0786 µM, the IC50 (PANC-1) was 0.0549 µM and the IC50 (HCT-116) was 0.0735 µM. It also gave an IC50 [4] of 0.0559 µM, an IC50 [5] of 0.0581 µM and an Activity (HT-29 [6]) of 19.8%. It also gave an Activity (HT-29 [7]) of 27.8%, an Activity (HT-29 [8]) of 27% and an Activity (HT-29 [9]) of 51.7%. It also gave an Activity (HT-29 [10]) of 22.2%, an Activity (HT-29 [11]) of 13% and an Activity (HT-29 [12]) of 16.1%. It also gave an Activity (HT-29 [13]) of 9.1%, an Activity (HT-29 [14]) of 8.5% and an Activity (HT-29 [15]) of 12.3%. For the same compound, the Activity (HT-29 [16]) was 40.9%, the Activity (HT-29 [17]) was 51.6% and the Activity (Chorioallantoic membrane [18]) was “Active”. The Activity (Chorioallantoic membrane [19]) was “Active”, the Activity (Chorioallantoic membrane [20]) was “inactive” and the Activity (Chorioallantoic membrane [21]) was “Active”. For the same compound, the Activity (Chorioallantoic membrane [22]) was “inactive”, the Activity (Chorioallantoic membrane [23]) was “inactive” and the Activity (518A2 [24]) was “Active”. For the same compound, the Activity (518A2 [25]) was “inactive”, the Activity (HT-29 [26]) was “Dose-dependent effect” and the Activity (Chorioallantoic membrane [27]) was “inactive”.

For `N#CC1=C(N)Oc2c(cc(Cl)c3ccccc23)C1c1ccc(C#N)cc1` (stereo unspecified), the Activity (518A2 [1]) was “Dose-dependent effect”, the IC50 (518A2 [1]) was 0.753 µM and the IC50 (HT-29 [2]) was 1.59 µM. For the same compound, the IC50 (A2780) was 1.44 µM and the IC50 [3] was 1.41 µM.
